Compound activity from PubChem.
Sampled rows, rich in hits. Any-hit rate of the full collection: about 4.3%.
AHR act: activates the human aryl hydrocarbon receptor; P35869; AHR-responsive luciferase reporter cells, luminescence; activation, % at 5 µM; hit rate 2.5% among 320,000; AID 2796; in the data active means activation above about 47%
Target sequence (P35869 whole entry, looked up): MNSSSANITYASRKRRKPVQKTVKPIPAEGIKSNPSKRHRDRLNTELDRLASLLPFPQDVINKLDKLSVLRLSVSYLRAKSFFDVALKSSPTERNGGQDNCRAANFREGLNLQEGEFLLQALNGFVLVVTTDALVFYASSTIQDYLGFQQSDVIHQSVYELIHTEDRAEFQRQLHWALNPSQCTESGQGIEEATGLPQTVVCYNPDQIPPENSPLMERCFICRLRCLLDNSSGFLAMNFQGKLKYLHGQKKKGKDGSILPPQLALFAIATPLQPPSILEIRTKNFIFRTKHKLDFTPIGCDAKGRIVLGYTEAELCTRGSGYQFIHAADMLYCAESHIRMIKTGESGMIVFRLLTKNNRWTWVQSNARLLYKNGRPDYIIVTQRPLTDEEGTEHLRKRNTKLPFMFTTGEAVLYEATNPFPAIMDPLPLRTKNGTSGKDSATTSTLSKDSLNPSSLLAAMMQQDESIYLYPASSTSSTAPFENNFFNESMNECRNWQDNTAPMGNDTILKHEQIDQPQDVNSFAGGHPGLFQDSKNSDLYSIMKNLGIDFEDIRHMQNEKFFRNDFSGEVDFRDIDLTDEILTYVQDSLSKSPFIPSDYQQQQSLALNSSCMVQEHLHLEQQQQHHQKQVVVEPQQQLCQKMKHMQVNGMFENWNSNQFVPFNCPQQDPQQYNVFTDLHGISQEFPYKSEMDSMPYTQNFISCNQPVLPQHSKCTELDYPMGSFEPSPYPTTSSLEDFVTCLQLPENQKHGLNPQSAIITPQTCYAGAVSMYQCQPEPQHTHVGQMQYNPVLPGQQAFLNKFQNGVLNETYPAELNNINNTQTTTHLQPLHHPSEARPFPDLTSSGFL
Hep lipid drop: modulators of hepatic lipid droplet formation; AML12 mouse hepatocytes, oleate lipid droplets, BODIPY imaging; inhibition, % at 6.5 µM; hit rate 0.4% among 240,000; AID 1656;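 active means lipid droplet intensity inhibited by at least 50%, with more than 500 cells counted; inconclusive means wells with under 300 cells, treated as cytotoxic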
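Material – mouse AML12 hepatocyte cell line, fixed after treatment · Compound dosing – one dose, 6.5 µM compound · Times – compound with oleate, overnight · Measured by – Image-based BODIPY and DAPI two-channel analysis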
SR-BI uptake up: SR-BI HDL lipid transfer activation. activation, % at 12.5 µM. hit rate 0.096% among 320,000. CHO ldlA[mSR-BI] cells, DiI-HDL uptake fluorescence, 3 h; 100 = double the neutral-control signal;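 active means mean replicate activation of at least 60% and every replicate at or above 60%; inconclusive means mean or all-replicate condition met, but not both; inactive means mean below 60% and not all replicates reaching 60%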
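Test system: SR-BI-overexpressing, LDLR-lacking CHO cells; Also added: labelled HDL, 10 µg/mL; Measured by: bottom-read cell fluorescence after medium removal, ex 550/em 595 nm; Timing: 3 h uptake period with compound, 37 °C; Buffer or medium: F12, 0.5% BSA, 25 mM HEPES; Doses: single compound concentration, delivered by pin transfer.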
Yeast superoxide: yeast age-related superoxide inhibition as caloric restriction mimetic; S. cerevisiae aged cells, superoxide DHE fluorescence; hits give low values; superoxide response (% of plate mean), % at 10 µM; hit rate 0.18% among 330,000;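 active means superoxide response under a set limit, about three screen SD below normal, cut at about 65% in these data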;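 further: yeast aged for seven days with compound at 30 °C before DHE staining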
SMARCA2 act: SMARCA2 function activation, primary screen; MG213 cells, MMTV-luciferase reporter, dexamethasone, overnight; activation, % at 9.1 µM; hit rate 1% among 370,000; AID 652017; in the data active means activation above about 7.8%
SR-BI HDL uptake: blocks mouse SR-BI lipid uptake from DiI-HDL; Q61009; ldlA[mSR-BI] CHO cells, DiI-HDL uptake fluorescence, 3 h; inhibition, % at 12.5 µM; hit rate 0.96% among 320,000; AID 488896;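 active means mean replicate inhibition of at least 70% and a set share of replicates each scoring 70 or more; inconclusive means meets just one of the two criteria; inactive means fails both criteria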
CR mimetic CP: yeast aging superoxide inhibition, cherry pick confirmation. hit rate 1% among 850. AID 434994. shares compounds with Yeast superoxide. superoxide response (% of plate), % at 10 µM. S. cerevisiae aging, superoxide DHE fluorescence; hits give low values;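 active means superoxide signal below 65% of the plate average of sample wells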;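 further: cells aged with compound for 7 days at 30 degrees C before staining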
DHE fluor count: compound alters DHE oxidation or fluorescence in yeast | shares compounds with Yeast superoxide | S. cerevisiae BY4741, flow cytometry; hits give low values | fluorescence response, % at 10 µM | 850 tested, under 10 active | AID 435000;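 active means fluorescence response below 15%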;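 further: lower means stronger quenching of DHE signal or ROS scavenging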
AHR act confirm: confirmation of human aryl hydrocarbon receptor activators; human cells, AHR-responsive luciferase reporter, luminescence; activation, % at 9 µM; shares compounds with AHR act; hit rate 87% among 2,300; in the data active means activation above about 49%;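 further: HepG2 hepatoma cells carrying a DRE-driven firefly luciferase reporter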
PXR counter: PXR activation, counter-screen for AHR activators; hit rate 88% among 2,300; activation, % at 11.6 µM; shares compounds with AHR act; cell-based PXR reporter, luciferase luminescence; in the data active means activation above about 11%;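 further: human hepatoma DPX-2 cells expressing full-length human PXR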
DiI quencher: counter-screen for SR-BI lipid transfer inhibitors: DiI fluorescence quenchers | shares compounds with SR-BI HDL uptake | cell-free DiI-HDL fluorescence quenching, 30 min | AC50, µM (top dose mostly 35 µM) | hit rate 20% among 470;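 active means quenching, a falling signal, with AC50 below a set limit tied to the top valid dose, actives reach about 32 µM in these data; inconclusive means no clear call, values can overlap the other calls; inactive means rising signal, and the rest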
SMARCA2 act conf: confirmation of SMARCA2 (BRM) function activators; shares compounds with SMARCA2 act; MG213 cells, MMTV-luciferase with dexamethasone, luminescence, overnight; MG213 cells expressing E1A, Rb sequestered; DMSO wells 0%, reference activator 100%; activation, % at 9.1 µM; hit rate 30% among 3,500; AID 652260;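 active means activation above its plate's cutoff, the mean activation of tested wells plus 3 SD, cut at about 7.9% in these data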
VP16 Luc act: GAL4-VP16 reporter activation counter-screen; hit rate 41% among 3,500; HEK293 GAL4-VP16 pG5luc reporter, luciferase luminescence; scaled: DMSO wells 0%, SAHA wells 100%; activation, % at 9.1 µM; shares compounds with SMARCA2 act; AID 686939;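 active means activation above the solvent-only control well mean plus 3 SD, averaged across control plates, cut at about 5.2% in these data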
Each line names hits and unclear results; the compound was inactive in the other large screens (follow-up assays come after a bar, where shown).

CCOC(=O)N/N=C/c1cccc(Cl)c1Cl	none
COc1ccc(C(=O)Nc2ccc(N3CCOCC3)cc2)cc1OC	none (no result: Hep lipid drop)
Cc1ccsc1C=Nn1c(-c2n[nH]c3c2CCC3)n[nH]c1=S	none (no result: AHR act, Hep lipid drop, SR-BI uptake up, Yeast superoxide, SR-BI HDL uptake)
CCOc1ccccc1C(=O)Nc1cccc2ccccc12	AHR act 88.0 | AHR act confirm 62.9 | PXR counter 34.1
Cc1c(/C=N\NC(=O)C2COc3ccc(C(C)(C)C)cc3O2)c2ccccc2n1C (configuration not stated)	AHR act 79.2 | AHR act confirm inactive | PXR counter 65.6
CC(C)(C)Nc1ncnc2c1cnn2-c1ccccc1	SMARCA2 act 8.3 | CR mimetic CP inactive | DHE fluor count inactive | SMARCA2 act conf 11 | VP16 Luc act 13
COC(=O)[C@H](CC(C)C)N1Cc2nnn(Cc3ccc(C)cc3)c2-c2cc(F)ccc2S1(=O)=O	none (no result: AHR act, Hep lipid drop, SR-BI uptake up, Yeast superoxide, SR-BI HDL uptake)
COC(=O)[C@]12C[C@H](CC(=O)NCCCN3CCCC3=O)C(=O)N(Cc3ccc4c(c3)OCO4)C1=C[C@H](C(C)(C)C)O[C@@H]2C	none (no result: AHR act, Hep lipid drop, SR-BI uptake up, Yeast superoxide, SR-BI HDL uptake)
COC(=O)[C@H](CC(C)C)N(CCc1cn(Cc2ccccc2)nn1)S(=O)(=O)c1ccccc1Br	none (no result: AHR act, Hep lipid drop, SR-BI uptake up, Yeast superoxide, SR-BI HDL uptake)
COc1cc([N+](=O)[O-])ccc1NC(=O)NCC1CCN(Cc2ccc(Cl)cc2)CC1	Yeast superoxide 30, SR-BI HDL uptake 83 | CR mimetic CP inactive | DHE fluor count inactive | DiI quencher inactive
Cc1cccc(N=CC=C2OC(C)(C)C(C)(C)O2)c1	none
Cc1ccc(Nc2n[nH]c(C)c2[N+](=O)[O-])c(C)c1	AHR act 132 | AHR act confirm 127 | PXR counter 15
OCCOCCn1c(CCNc2nc(-c3ccc(F)cc3)cs2)nc2cc(C(F)(F)F)ccc21	AHR act 91 (no result: Hep lipid drop) | AHR act confirm 50 | PXR counter 27
Cc1cc(C)n2nc(-c3ccc(Cl)cc3)cc2n1	AHR act 98 | CR mimetic CP inactive | DHE fluor count inactive | AHR act confirm 120 | PXR counter 27
Cc1cc(C(=O)Nc2ccccn2)no1	none
Cc1c(-c2ccc(Br)cc2)nc2ccccn12	AHR act 165 | AHR act confirm 172 | PXR counter 15
Nc1cc2c3c(cccc3c1)C(=O)N(CCN1CCCC1)C2=O	AHR act 142, Hep lipid drop inconclusive, Yeast superoxide 48, SMARCA2 act 20 | CR mimetic CP inactive | DHE fluor count inactive | AHR act confirm 201 | SMARCA2 act conf 30 | VP16 Luc act inactive
COC(=O)c1[nH]c2ccccc2c1NC(=O)Oc1ccccc1	AHR act 95.4 (no result: Hep lipid drop) | AHR act confirm 48.2 | PXR counter 19.1
Cc1ccc(-c2nnc3ccc(SCC(=O)Nc4cc(C)on4)nn23)cc1	none (no result: Hep lipid drop)
O=C(NCCC1=CCCCC1)C1CCN(S(=O)(=O)c2ccccc2[N+](=O)[O-])CC1	none (no result: AHR act, Hep lipid drop, SR-BI uptake up, Yeast superoxide, SR-BI HDL uptake)
COc1ccccc1/C=N/Nc1nncc2ccccc12	none
CC(=O)N1N=C2/C(=C/c3ccccc3)CCCC2C1c1ccccc1 (configuration not stated)	AHR act 100.5 | AHR act confirm 86.9 | PXR counter 100.6
O=C(COc1cccnc1[N+](=O)[O-])c1c[nH]c2ccccc12	AHR act 87.3 | AHR act confirm 107.7 | PXR counter 15.6
COc1ccccc1-n1cc(-c2ccccc2)[nH]c1=S	AHR act 102 (no result: SR-BI uptake up, SR-BI HDL uptake) | AHR act confirm 106 | PXR counter 49
Cc1ccccc1S(=O)(=O)N1CCCc2nc(-c3ccc(F)cc3)ccc21	none (no result: AHR act, Hep lipid drop, SR-BI uptake up, Yeast superoxide, SR-BI HDL uptake)
Brc1ccc(Nc2nc3ccccc3n3nnnc23)cc1	AHR act 94.3 (no result: SR-BI uptake up, SMARCA2 act, SR-BI HDL uptake) | AHR act confirm 107.6 | PXR counter 74.8
COc1cccc(/C=N/Nc2nc3ccccc3n3cnnc23)c1O	none
C[C@@H]1CCCN1c1cccc2c1S(=O)(=O)N(C1CC1)CCCO2	none (no result: AHR act, Hep lipid drop, SR-BI uptake up, Yeast superoxide, SR-BI HDL uptake)
O=C(Nc1ccccc1)OCCN1C(=O)CCC12CCC(c1ccc(Cl)cc1)CC2 (configuration not stated)	none (no result: AHR act, Hep lipid drop, SR-BI uptake up, Yeast superoxide, SR-BI HDL uptake)
Cc1c(F)cccc1NS(=O)(=O)c1ccccc1C#N	SMARCA2 act 9.2 | CR mimetic CP inactive | DHE fluor count inactive | SMARCA2 act conf inactive | VP16 Luc act inactive
O=C1NC(=O)C2C3C=CC(C12)C1C(=O)NC(=O)C31 (configuration not stated)	none (no result: AHR act, Hep lipid drop, SR-BI uptake up, Yeast superoxide, SR-BI HDL uptake)
CS(=O)(=O)N(CC(=O)Nc1cccc([N+](=O)[O-])c1)c1ccccc1	AHR act 90.2 | AHR act confirm 48.1 | PXR counter 82.5
S=c1nc(COc2ccccc2)[nH]c2ccccc12	AHR act 124 | AHR act confirm 125 | PXR counter 14
Cc1cc(C)n2nc(-c3ccc(Br)cc3)cc2n1	AHR act 134 | CR mimetic CP inactive | DHE fluor count inactive | AHR act confirm 96 | PXR counter 30
CCS(=O)(=O)N1CCc2nc(-c3ccccc3)sc2C1	Yeast superoxide 46, SMARCA2 act 8.1 | CR mimetic CP inactive | DHE fluor count inactive | SMARCA2 act conf inactive | VP16 Luc act 11
Cc1ccccc1-c1nc(-c2cccnc2)no1	AHR act 107.0 (no result: Hep lipid drop) | AHR act confirm 104.8
Cn1cc(/C=C2\SC(=O)N(c3ccccc3)C2=O)c2ccccc21	AHR act 98.5 | AHR act confirm 69.0 | PXR counter 19.9
